Reference: ChEMBL document CHEMBL3612036, “Design, Synthesis, and Cardioprotective Effects of N-Mercapto-Based Hydrogen Sulfide Donors” (J Med Chem, 2015)
Active and inactive are the calls of the source. No cut-off for these calls is given here.

Key:
[1] = tested on: H9c2; experiment: Cytoprotective activity against H2O2-induced cell damage in rat H9c2 cells at 160 uM incubated for 1 hr before H2O2 challenge for 5 hrs by CCK8 assay; format: functional, cell-based
Outline: (§1)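 H9c2 cells (high-glucose DMEM, 10% FBS, 37 °C, 5% CO2) were preincubated 1 h with test agent, washed with PBS, then exposed to H2O2 (400 μM) for 5 h. Viability was read by CCK-8 (1:10 dilution, 3 h at 37 °C, absorbance 450 nm). The mean OD of 4 wells was expressed as % of control. Experiments were done in triplicate.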

[2] = […] peak time for H2S release in pH 7.4 PBS buffer containing 10% THF incubated for 2 hrs at room temperature in presence of cysteine by methylene blue based UV-Vis spectrometry; format: physicochemical; details: pH 7.4, 2 h
Outline: (§2)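 Donor (30 mM THF stock; 0.1 mM final) was added to PBS (pH 7.4, 50 mM)/THF 9:1 containing the stated thiol, at room temperature for 2 h. 1.0 mL aliquots were taken periodically into methylene blue cocktail (zinc acetate, N,N-dimethyl-p-phenylenediamine in HCl, FeCl3 in HCl) and reacted 15 min. Absorbance was read at 670 nm and H2S quantified against a Na2S calibration curve; peak concentration and peak time were recorded.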

[3] = […] peak time for H2S release in pH 7.4 PBS buffer containing 10% THF incubated for 2 hrs at room temperature in presence of 1 mM GSH by methylene blue based UV-Vis spectrometry; format: physicochemical; details: pH 7.4, 2 h; outline: as §2
[4] = GSH-induced H2S release assessed as peak H2S level in pH 7.4 PBS buffer containing 10% THF incubated for 2 hrs at room temperature in presence of cysteine by methylene blue based UV-Vis spectrometry; format: physicochemical; details: pH 7.4, 2 h; outline: as §2
[5] = GSH-induced H2S release assessed as peak H2S level in pH 7.4 PBS buffer containing 10% THF incubated for 2 hrs at room temperature in presence of 1 mM GSH by methylene blue based UV-Vis spectrometry; format: physicochemical; details: pH 7.4, 2 h; outline: as §2
[6] = tested on: H9c2; experiment: Cytotoxicity against rat H9c2 cells assessed as reduction in cell viability at <40 uM incubated for 1 hr by CCK8 assay; format: cell-based; details: h9c2, 1 h
Outline: (§3)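 H9c2 cells (high-glucose DMEM, 10% FBS, 37 °C, 5% CO2) were exposed 1 h to donor over 20–160 μM, either alone or with 480 μM cysteine, then washed twice with PBS. Viability was measured by CCK-8 (1:10 dilution, 3 h at 37 °C, absorbance 450 nm). The mean OD of 4 wells was expressed as % of control, in triplicate.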

[7] = tested on: H9c2; experiment: Cytotoxicity against rat H9c2 cells assessed as reduction in cell viability at >80 uM incubated for 1 hr by CCK8 assay; format: cell-based; details: h9c2, 1 h; outline: as §3
[8] = tested on: H9c2; experiment: Cytotoxicity against rat H9c2 cells assessed as reduction in cell viability at 160 uM in presence of 480 uM cysteine incubated for 1 hr by CCK8 assay; format: cell-based; details: h9c2, 1 h; outline: as §3
[9] = tested on: H9c2; experiment: Cytoprotective activity against H2O2-induced cell damage in rat H9c2 cells at 160 uM pre-incubated for 1 hr before H2O2 challenge for 5 hrs in presence of 480 uM cysteine by LDH release assay; format: functional, cell-based
Outline: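 H9c2 cells at about 70% confluence were preconditioned 1 h with donor plus cysteine (480 μM), then treated with H2O2 (400 μM) for 5 h. Extracellular LDH was measured in supernatant; intracellular LDH in lysate made with 2% Triton X-100 in DMEM. Kit reaction ran 10 min at room temperature, read at 490/600 nm. % release = extracellular/(extracellular+intracellular). Run 4 times.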

[10] = tested on: H9c2; experiment: Cytoprotective activity against H2O2-induced cell damage in rat H9c2 cells assessed as reduction in mitochondrial membrane potential loss at 160 uM pre-incubated for 1 hr before H2O2 challenge for 5 hrs in presence of 480 uM cysteine by Rh123 dye based fluorescent microscopy; format: functional
Outline: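 H9c2 cells were grown in high-glucose DMEM with 10% FBS at 37 °C, 5% CO2. They were pretreated 1 h with donor plus cysteine (480 μM), then given H2O2 (400 μM) for 5 h. Rh123 (10 mg/L) was added for 15 min at 37 °C. Fluorescence microscopy gave mean Rh123 intensity from four random fields.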

[11] = tested on: Mus musculus; experiment: Cardioprotective activity in C57BL6/J mouse model of myocardial ischemia/reperfusion assessed as reduction in infarct size per area-at-risk dosed through direct intracardiac injection at time of reperfusion by TTC staining method; format: functional, organism-based; details: Myocardium
Outline: (§4)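 Male C57BL/6J mice, 10–12 weeks old, anesthetised with pentobarbital (50 mg/kg) plus ketamine (60 mg/kg). Left coronary artery occluded with PE-10 tubing for 45 min. Single intracardiac injection at reperfusion; vehicle 0.5% v/v THF in sterile saline. Reperfusion lasted 24 h, then area-at-risk and infarct measured by Evans blue/TTC staining. n = 6–17 per group.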

[12] = tested on: Mus musculus; experiment: Cardioprotective activity in C57BL6/J mouse model of myocardial ischemia/reperfusion assessed as reduction in infarct size per area-at-risk at 100 ug/kg dosed through direct intracardiac injection at time of reperfusion by TTC staining method; format: functional; details: Myocardium; outline: as §4
[13] = tested on: Mus musculus; experiment: Cardioprotective activity in C57BL6/J mouse model of myocardial ischemia/reperfusion assessed as reduction in infarct size per area-at-risk at 50 ug/kg dosed through direct intracardiac injection at time of reperfusion by TTC staining method; format: functional; details: Myocardium; outline: as §4
[14] = tested on: Mus musculus; experiment: Cardioprotective activity in C57BL6/J mouse model of myocardial ischemia/reperfusion assessed as reduction in circulating cardiac troponin-1 level at 50 ug/kg dosed through direct intracardiac injection at time of reperfusion; format: functional, organism-based; details: Heart
Outline: (§5)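 Male C57BL/6J mice, 10–12 weeks old, were anesthetized with pentobarbital (50 mg/kg) plus ketamine (60 mg/kg). The left coronary artery was occluded for 45 min. At reperfusion, donor was injected intracardiac: dissolved in THF, diluted in sterile saline to 0.05 or 0.1 mg/mL, final 0.5% v/v THF. Vehicle was 0.5% THF in saline. Tail-vein blood was drawn at 4 h reperfusion for troponin I.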

[15] = tested on: Mus musculus; experiment: Cardioprotective activity in C57BL6/J mouse model of myocardial ischemia/reperfusion assessed as reduction in circulating cardiac troponin-1 level at 100 ug/kg dosed through direct intracardiac injection at time of reperfusion; format: functional, organism-based; details: Heart; outline: as §5
[16] = tested on: Mus musculus; experiment: Effect on area-at-risk per left ventricle in C57BL6/J mouse model of myocardial ischemia/reperfusion at 50 and 100 ug/kg dosed through direct intracardiac injection at time of reperfusion by TTC staining method; format: organism-based, Heart left ventricle; details: in vivo, 0.1 mg/kg; outline: as §4
[17] = Induction of […] release in pH 7.4 PBS buffer containing 10% THF incubated for 2 hrs at room temperature in presence of 2 mM cysteine by methylene blue based UV-Vis spectrometry; format: physicochemical; details: pH 7.4, 2 h; outline: as §2
[18] = Induction of […] release in pH 7.4 PBS buffer containing 10% THF incubated for 2 hrs at room temperature in presence of 0.5 mM cysteine by methylene blue based UV-Vis spectrometry; format: physicochemical; details: pH 7.4, 2 h; outline: as §2
[19] = tested on: H9c2; experiment: Cytoprotective activity against H2O2-induced cell damage in rat H9c2 cells at 480 uM incubated for 1 hr before H2O2 challenge for 5 hrs by CCK8 assay; format: functional, cell-based; outline: as §1

SMILES | Time [2] [min] | Time [3] [min] | Activity [4] [µM] | Activity [5] [µM] | also measured
O=C(N[C@@H](CS)C(=O)O)c1ccccc1 |  |  |  |  | Activity [1]: inactive
O=C(NSC(=O)c1ccc(F)cc1)c1ccccc1 | 50 | 55 | 39.5 | 40.6 | Activity [6]: Non-toxic; Activity [7]: Toxic; Activity [8]: Non-toxic; Activity [9]: Active; Activity [10]: Active; inhibition [11]: Dose-dependent effect; inhibition in vivo at 0.1 mg/kg [12]: 50%; inhibition in vivo at 0.05 mg/kg [13]: 50%; inhibition [14]: Active; inhibition [15]: Active; Activity [16]: Non-toxic
O=C(NSC(=O)c1ccccc1)c1ccccc1 | 55 | 65 | 55.8 | 51.2 | Activity [17]: Active; Activity [18]: Not Active; Activity [6]: Non-toxic; Activity [7]: Toxic; Activity [8]: Non-toxic; Activity [9]: Active; Activity [10]: Active; inhibition [11]: Dose-dependent effect; inhibition in vivo at 0.1 mg/kg [12]: 35%; Activity [16]: Non-toxic
N[C@@H](CS)C(=O)O |  |  |  |  | Activity [19]: inactive
NC(=O)c1ccccc1 |  |  |  |  | Activity [1]: inactive
Cc1ccccc1C(=O)NSC(=O)c1ccccc1 | 55 | 65 | 51.4 | 57.6 | 
CC(=O)NSC(=O)c1ccccc1 | 45 | 50 | 46.4 | 58.3 | 
O=C(NSC(=O)c1ccccc1)Nc1ccccc1 | 95 | 110 | 21.5 | 29.9 | 
COc1ccc(C(=O)SNC(=O)c2ccccc2)cc1 | 60 | 65 | 41.8 | 46.8 | Activity [6]: Non-toxic; Activity [7]: Toxic; Activity [8]: Non-toxic; Activity [9]: Active; Activity [10]: Active
Cc1ccc(NC(=O)NSC(=O)c2ccccc2)cc1 | 90 | 130 | 21.8 | 27.4 | 
CN(C)c1ccc(C(=O)SNC(=O)c2ccccc2)cc1 | 65 | 80 | 19.5 | 7.6 | 
O=C(NSC(=O)c1ccc(Cl)cc1)Nc1ccccc1 | 95 | 120 | 18.2 | 24.9 | 
